Measured values taken from ChEMBL document CHEMBL5150021, “Identification of 5-(Aryl/Heteroaryl)amino-4-quinolones as Potent Membrane-Disrupting Agents to Combat Antibiotic-Resistant Gram-Positive Bacteria” (J Med Chem, 2022).
Converted amounts (≈) assume the structure as drawn. The source made the active and inactive calls. The rule behind the calls is not given here.

How the values were obtained:
Staphylococcus aureus [1] = assay: Antibacterial activity against methicillin resistant Staphylococcus aureus FPR3757 assessed as inhibition of bacterial growth incubated for 24 hrs by CLSI based method; assay type: functional; details: read-out: MIC100
Method in brief: (§1)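 It was mixed 1:1 with twofold serial compound dilutions and incubated stationary at 37 °C for 24 h. MIC was the lowest concentration giving complete inhibition of observable growth, with an oxacillin control.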

Vero [2] = assay: Cytotoxicity against African green monkey Vero cells assessed as increase in LDH release at 0.47 to 30 uM incubated for 24 hrs; assay type: toxicity, cell-based; details: chlorocebus sabaeus, dose 0.47-30 µM
Method in brief: (§2)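 Confluent Vero cells (maintained in RPMI 1640 + 10% FBS, 37 °C, 5% CO2) exposed to compound at 0.47–30 μM (twofold dilutions) in serum-free medium for 24 h at 37 °C. LDH in supernatant is measured colorimetrically at 490 nm and expressed as percent of 2% detergent positive control.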

Vero [3] = assay: Cytotoxicity against African green monkey Vero cells assessed as increase in LDH release at 30 uM incubated for 24 hrs relative to control; assay type: toxicity, cell-based; details: chlorocebus sabaeus; method in brief: as §2
[4] = Protein binding in human plasma at […] incubated for 4 hrs under shaking condition by LC-MS/MS based equilibrium dialysis method; assay type: ADME, cell-free
Method in brief: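 Rapid equilibrium dialysis (8k MWCO). Compound is spiked into human plasma at 10 μg/mL and dialysed against DPBS pH 7.4 with shaking for 4 h at 37 °C. Matrices are matched, proteins precipitated with methanol containing internal standard, and both chambers quantified by LC-MS/MS against a calibration curve. Percent free and bound are calculated from chamber concentrations.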

[5] = Kinetic aqueous solubility of the compound in DPBS at pH 7.4 at 100 ug/ml measured after 6 hrs by LC-MS/MS analysis; assay type: physicochemical; details: DPBS, pH 7.4, dose 100 µg/ml, read-out: Kinetic_solubility
Staphylococcus aureus [6] = assay: Antibacterial activity against methicillin-resistant Staphylococcus aureus MW2 assessed as inhibition of bacterial growth incubated for 24 hrs by CLSI based method; assay type: functional
Method in brief: (§3)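 Broth microdilution per CLSI. Equal volume of twofold serial compound dilutions added. Incubated stationary at 37 °C for 24 h. MIC taken as lowest concentration giving complete inhibition of visible growth. Oxacillin control for Gram-positives, ceftriaxone for Gram-negatives.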

Staphylococcus aureus [7] = assay: Antibacterial activity against methicillin-resistant Staphylococcus aureus COL assessed as inhibition of bacterial growth incubated for 24 hrs by CLSI based method; assay type: functional; method in brief: as §3
Staphylococcus aureus [8] = assay: Antibacterial activity against methicillin-resistant Staphylococcus aureus N315 assessed as inhibition of bacterial growth incubated for 24 hrs by CLSI based method; assay type: functional; method in brief: as §3
Staphylococcus aureus [9] = assay: Antibacterial activity against methicillin-resistant Staphylococcus aureus NRS71 assessed as inhibition of bacterial growth incubated for 24 hrs by CLSI based method; assay type: functional; method in brief: as §3
[10] = test system: Staphylococcus epidermidis; assay: Antibacterial activity against Staphylococcus epidermidis NIF104008 assessed as inhibition of bacterial growth incubated for 24 hrs by CLSI based method; assay type: functional; method in brief: as §3
[11] = test system: Staphylococcus epidermidis; assay: Antibacterial activity against Staphylococcus epidermidis NIF104003 assessed as inhibition of bacterial growth incubated for 24 hrs by CLSI based method; assay type: functional; method in brief: as §3
Enterococcus faecalis [12] = assay: Antibacterial activity against Enterococcus faecalis ATCC700802 assessed as inhibition of bacterial growth incubated for 24 hrs by CLSI based method; assay type: functional; method in brief: as §3
Enterococcus faecalis [13] = assay: Antibacterial activity against Enterococcus faecalis DHMC #1 assessed as inhibition of bacterial growth incubated for 24 hrs by CLSI based method; assay type: functional; method in brief: as §3
Enterococcus faecium [14] = assay: Antibacterial activity against Enterococcus faecium ATCC19579 assessed as inhibition of bacterial growth incubated for 24 hrs by CLSI based method; assay type: functional; method in brief: as §3
Enterococcus faecium [15] = assay: Antibacterial activity against Enterococcus faecium DHMC #1 assessed as inhibition of bacterial growth incubated for 24 hrs by CLSI based method; assay type: functional; method in brief: as §3
Escherichia coli = assay: Antibacterial activity against Escherichia coli DHMC-1 assessed as inhibition of bacterial growth incubated for 24 hrs by CLSI based method; assay type: functional; method in brief: as §3
Klebsiella pneumoniae = assay: Antibacterial activity against Klebsiella pneumoniae 7117 assessed as inhibition of bacterial growth incubated for 24 hrs by CLSI based method; assay type: functional; method in brief: as §3
Enterobacter cloacae = assay: Antibacterial activity against Enterobacter cloacae ND-21 assessed as inhibition of bacterial growth incubated for 24 hrs by CLSI based method; assay type: functional; method in brief: as §3
Candida albicans = assay: Antifungal activity against Candida albicans SC5314 assessed as inhibition of bacterial growth incubated for 24 hrs by CLSI based method; assay type: functional
Method in brief: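 Broth microdilution per CLSI. It is mixed 1:1 with twofold serial compound dilutions and incubated stationary at 35 °C for 24 h. MIC is read as the lowest concentration with no observable growth.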

Staphylococcus aureus [16] = assay: Antibacterial activity against community-associated methicillin-resistant Staphylococcus aureus USA300 FPR3757 assessed as inhibition of bacterial growth incubated for 24 hrs by CLSI based method; assay type: functional; method in brief: as §1
Staphylococcus simulans [17] = assay: Antibacterial activity against Staphylococcus simulans assessed as inhibition of DNA synthesis at 0.5 to 5 times MIC measured upto 60 mins by [3H]-thymidine incorporation based scintillation counter analysis; assay type: functional, organism-based; details: DDE = dose-dependent effect
Method in brief: (§4)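 S. simulans was grown in cation-adjusted Mueller–Hinton medium at 37 °C. […] Samples were taken at 0–60 min, precipitated with ice-cold 10% TCA, filtered and counted. Inhibition at 60 min is relative to DMSO control; triplicate.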

Staphylococcus simulans [18] = assay: Antibacterial activity against Staphylococcus simulans assessed as inhibition of RNA synthesis at 0.5 to 5 times MIC measured upto 60 mins by [3H]-uridine incorporation based scintillation counter analysis; assay type: functional, organism-based; details: DDE = dose-dependent effect; method in brief: as §4
Staphylococcus simulans [19] = assay: Antibacterial activity against Staphylococcus simulans assessed as inhibition of protein synthesis at 0.5 to 5 times MIC measured upto 60 mins by [3H]-L-isoleucine incorporation based scintillation counter analysis; assay type: functional, organism-based; details: DDE = dose-dependent effect; method in brief: as §4
Staphylococcus simulans [20] = assay: Antibacterial activity against Staphylococcus simulans assessed as inhibition of DNA synthesis at 5 times MIC measured upto 60 mins by [3H]-thymidine incorporation based scintillation counter analysis; assay type: functional; details: 1 h
Method in brief: (§5)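 Aliquots taken 0–60 min, precipitated with ice-cold 10% TCA, filtered, washed, scintillation counted. Percent inhibition is relative to DMSO control at 60 min; triplicate.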

Staphylococcus simulans [21] = assay: Antibacterial activity against Staphylococcus simulans assessed as inhibition of RNA synthesis at 5 times MIC measured upto 60 mins by [3H]-uridine incorporation based scintillation counter analysis; assay type: functional; details: 1 h; method in brief: as §5
Staphylococcus simulans [22] = assay: Antibacterial activity against Staphylococcus simulans assessed as inhibition of protein synthesis at 5 times MIC measured upto 60 mins by [3H]-L-isoleucine incorporation based scintillation counter analysis; assay type: functional; details: 1 h; method in brief: as §5
Staphylococcus simulans [23] = assay: Antibacterial activity against Staphylococcus simulans assessed as inhibition of cell wall synthesis at 5 times MIC measured upto 60 mins by [3H]-glucosamine incorporation based scintillation counter analysis; assay type: functional; details: 1 h; method in brief: as §5
Staphylococcus aureus [24] = assay: Antibacterial activity against methicillin resistant Staphylococcus aureus FPR3757 assessed as inhibition of bacterial growth incubated for 24 hrs in presence of 10% FBS by CLSI based method; assay type: functional
Method in brief: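 CLSI broth microdilution against MRSA FPR3757 (USA300) in Mueller–Hinton broth supplemented with 10% serum (fetal bovine or mouse). Inoculum 10⁶ CFU/mL with twofold serial compound dilutions, stationary incubation at 37 °C for 24 h. MIC read as lowest concentration with complete inhibition of visible growth.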

Staphylococcus aureus [25] = assay: microbe, parasite or virus in culture; details: USA300 FPR3757, 24 h
Cell membrane [26] = assay: Induction of cell membrane damage in Staphylococcus aureus USA300 assessed as cross-wall-septum formation with reduced splitting at 1 times MIC measured after 10 mins by TEM analysis; assay type: subcellular
Cell membrane [27] = assay: Induction of cell membrane damage in Staphylococcus aureus USA300 assessed as mesosome-like membrane inclusions at 1 times MIC measured after 1 hrs by TEM analysis
Method in brief: (§6)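 Fixed in glutaraldehyde/paraformaldehyde in cacodylate pH 7.4, post-fixed with osmium tetroxide, stained with uranyl acetate, resin-embedded, thin-sectioned and imaged by TEM.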

Cell membrane [28] = assay: Induction of cell membrane damage in Staphylococcus aureus USA300 assessed as membrane wrinkling at 1 times MIC measured after 1 hrs by TEM analysis; method in brief: as §6
Cell membrane [29] = assay: Induction of cell membrane damage in Staphylococcus aureus USA300 assessed as bulging of the septum at 1 times MIC measured after 1 hrs by TEM analysis; method in brief: as §6
[30] = Induction of drug resistance in Staphylococcus aureus FPR3757 assessed as increase in MIC incubated for 65 days (reference value: 0.25 ug/ml); assay type: functional; details: FPR3757, 1560 h, time 65 day

Row | SMILES | MIC (Staphylococcus aureus [1]) [µg/mL] | MIC (Staphylococcus aureus [6]) [µg/mL] | MIC (Staphylococcus aureus [7]) [µg/mL] | MIC (Staphylococcus aureus [8]) [µg/mL] | MIC (Staphylococcus aureus [9]) [µg/mL] | MIC [10] [µg/mL] | MIC (Enterococcus faecalis [12]) [µg/mL] | MIC (Enterococcus faecalis [13]) [µg/mL] | MIC (Enterococcus faecium [14]) [µg/mL] | MIC (Escherichia coli) [µg/mL] | MIC (Klebsiella pneumoniae) [µg/mL] | MIC (Enterobacter cloacae) [µg/mL] | MIC (Candida albicans) [µg/mL] | MIC (Staphylococcus aureus [16]) [µg/mL] | inhibition (Staphylococcus simulans [17]) | inhibition (Staphylococcus simulans [18]) | inhibition (Staphylococcus simulans [19]) | inhibition (INH) (Staphylococcus simulans [20]) [%] | inhibition (INH) (Staphylococcus simulans [21]) [%] | inhibition (INH) (Staphylococcus simulans [22]) [%] | other results
1 | O=c1cc(C(F)(F)F)[nH]c2cc(C(F)(F)F)cc(Nc3ccc(F)cn3)c12 | 0.125 (≈ 0.319 µM) |  |  |  |  |  |  |  |  |  |  |  |  |  |  |  |  |  |  |  | Activity (Vero [2]): Non-Toxic; Activity (Vero [3]): 20%; PPB [4]: 99.8%; solubility kinetic at 6 h [5]: 1 µg/mL (≈ 2.56 µM)
2 | FC(F)(F)c1ccc2c(Nc3ccc(Cl)c(Cl)c3)cc(C(F)(F)F)nc2c1 | 0.0625 (≈ 0.147 µM) | 0.125 (≈ 0.294 µM) | 0.25 (≈ 0.588 µM) | 0.25 (≈ 0.588 µM) | 0.25 (≈ 0.588 µM) | 0.125 (≈ 0.294 µM) | 0.5 (≈ 1.18 µM) | 0.25 (≈ 0.588 µM) | 0.125 (≈ 0.294 µM) | > 128 | > 128 | > 128 | > 256 | 0.0625 (≈ 0.147 µM) | Dde | Dde | Dde | 100 | 100 | 100 | MIC [11]: 0.25 µg/mL (≈ 0.588 µM); MIC (Enterococcus faecium [15]): 0.25 µg/mL (≈ 0.588 µM); inhibition (INH) (Staphylococcus simulans [23]): 100%; MIC (Staphylococcus aureus [24]): 8 µg/mL; MBC (Staphylococcus aureus [25]): 2 µg/mL (≈ 4.7 µM)
3 | FC(F)(F)c1ccc(Nc2cc(C(F)(F)F)nc3cc(C(F)(F)F)ccc23)nc1 | 0.25 (≈ 0.588 µM) | 0.125 (≈ 0.294 µM) | 0.25 (≈ 0.588 µM) | 0.25 (≈ 0.588 µM) | 0.25 (≈ 0.588 µM) | 0.125 (≈ 0.294 µM) | 16 (≈ 37.6 µM) | 1 (≈ 2.35 µM) | 1 (≈ 2.35 µM) | > 128 | > 128 | > 128 | > 256 | 0.25 (≈ 0.588 µM) | Dde | Dde | Dde | 100 | 100 | 100 | inhibition (INH) (Staphylococcus simulans [23]): 100%; Activity (Cell membrane [26]): Active; Activity (Cell membrane [27]): Active; Activity (Cell membrane [28]): Active; Activity (Cell membrane [29]): Active; MIC [30]: 0.5 µg/mL; MIC (Staphylococcus aureus [24]): 4 µg/mL; MBC (Staphylococcus aureus [25]): 8 µg/mL (≈ 18.8 µM)
